Drawing on ChEMBL document CHEMBL3232811, “Mineralocorticoid receptor antagonists: identification of heterocyclic amide replacements in the oxazolidinedione series” (Bioorg Med Chem Lett, 2014), this text covers Vd, bioavailability and AUC/dose for two compounds.

The structures appear in SMILES notation.

What all share (format): ADME, organism-based
What all share (conditions): in vivo

Data set [1] is described as follows: Volume of distribution in rat at 1 mg/kg, iv and 2 mg/kg, po. In short, it runs like this: (§1)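 Rat PK: compound formulated at 1 mg/mL in PEG 200:water (70:30). Dosed iv at 1 mg/kg (n = 2) and orally at 2 mg/kg (n = 3). Blood concentrations measured by LC/MS/MS after protein precipitation with acetonitrile.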
A short description of data set [2]: Oral bioavailability in rat at 2 mg/kg. In short, it runs like this: as §1
Data set [3] has as its system Rattus norvegicus. The data set can be described thus: Dose normalized AUC in rat at 1 mg/kg, iv. The arrangement: dose 1 mg/kg, route intravenous. In short, it runs like this: as §1

Usually bioavailability stands for the share of a dose that reaches the circulation, judged against a reference dose that is usually intravenous. Higher therefore signals good availability. As for `COc1cc(OC)cc(-c2nnc([C@@]3(Cc4ccccc4)OC(=O)N([C@H](C)c4ccccc4)C3=O)o2)c1`, in data set [1], the Vd turned out to be 1.2 L/kg. Also, the bioavailability in data set [2] was determined as 44%. The compound further yielded an AUC/dose in data set [3] of 3.7 µM·kg·h/mg.
The matching figures for `C[C@H](c1ccccc1)N1C(=O)O[C@](Cc2ccccc2)(c2nnc(C3(c4ccccc4)CC3)o2)C1=O`: 1 L/kg, 89% and 4.4 µM·kg·h/mg.
